Here are results for four compounds from ChEMBL document CHEMBL1128250, “Structure-activity studies of 2,3,4,4a,5,9b-hexahydroindeno[1,2-c]pyridines as antispermatogenic agents for male contraception” (1995).

Test [1] relates to Mus musculus. In words: Tested for its effect on spermatogenic index of male CD-1 mice when dosed with 15 mg/kg (Dunnett's one-tailed t-test, p<0.05). The class given is functional. The procedure, abridged: (§1)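 Male CD-1 mice gavaged daily for 35 days in 1% Tween-20 in water at 10 mL/kg. Half of each group was killed 7 days after the last dose; testes were weighed and sectioned for histology. Spermatogenic index was scored 0–6 from the cell types and late spermatids per tubule. Mean ± SEM; Dunnett's one-tailed t-test versus control.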

For test [2], the system named is Mus musculus. In words: Tested for its effect on spermatogenic index 3 days after single oral dose (10 mg/kg). The test is classed as functional. The procedure, abridged: (§2)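 Male CD-1 (ICR) mice, 7 weeks old on arrival, 5 per dose, single gavage of 10 mL/kg on day 0. Vehicle was 0.15 M acetate buffer pH 5, ethanol/Tween-20/water 3:7:90, or 1% Tween-20. Mice were killed with CO2 at 72 h and testes weighed and scored for spermatogenic index (0–6 scale). Results are % reduction versus the vehicle control. Dunnett's one-tailed t-test.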

In test [3] the test system is Mus musculus. In words: Tested for its effect on spermatogenic index 3 days after single sub cutaneous dose (10 mg/kg). The class given is functional. The procedure, abridged: (§3)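 Single subcutaneous injection, 10 mL/kg, to male CD-1 mice (5 per dose) in ethanol/Tween-20/water (3:7:90, v/v/v) on day 0. Mice were killed at 72 h; testes were weighed and histology scored for spermatogenic index (0–6). Results are % reduction from the vehicle control, with a 30 mg/kg positive control group. Dunnett's one-tailed t-test.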

The subject of test [4] is Mus musculus. In words: Tested for its effect on testes weight 3 days after single oral dose (30 mg/kg). The class given is functional, Testis. The procedure, abridged: (§4)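 CD-1 outbred Swiss albino male mice, 5 per dose, single gavage on day 0 at 10 mL/kg. Vehicle was 0.15 M acetate buffer pH 5, ethanol/Tween-20/water (3:7:90), or 1% Tween-20 in water. CO2 euthanasia 72 h later. Testes weighed and histologically scored (spermatogenic index 0–6). Values are % reduction versus the assay's vehicle control. Positive control was 30 mg/kg of the parent compound. Significance by Dunnett's one-tailed t-test, p < 0.05.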

Test [5] relates to Mus musculus. The test can be described thus: Tested for its effect on spermatogenic index 3 days after single oral dose (30 mg/kg). The class given is functional. The procedure, abridged: as §4
The subject of test [6] is Mus musculus. In words: Tested for its effect on spermatogenic index 3 days after single oral dose (3 mg/kg). The test is classed as functional. The procedure, abridged:
as §2

Test [7] relates to Mus musculus. In words: Tested for its effect on pregnancy index of male CD-1 mice when dosed with 15 mg/kg (Dunnett's one-tailed t-test, p<0.05). The test is classed as functional. The procedure, abridged: (§5)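 Male CD-1 mice (8–10/group) gavaged daily for 35 days, vehicle 1% Tween-20 in water, 10 mL/kg. From the day after the last dose, each male was housed with two females for up to 5 days, with vaginal copulatory plugs checked each morning. Pregnancy index is litters born per number of females.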

Test [8] relates to Mus musculus. In words: Tested for its effect on spermatogenic index 3 days after single oral dose (90 mg/kg),. The test is classed as functional. The procedure, abridged:
as §4

The subject of test [9] is Mus musculus. In words: Tested for its effect on spermatogenic index of male CD-1 mice when dosed with 3.75 mg/kg Data are means +/-standard error of the mean (n=4). The test is classed as functional. The procedure, abridged:
as §1

For test [10], the system named is Mus musculus. The test can be described thus: Tested for its effect on spermatogenic index of male CD-1 mice when dosed with 7.5 mg/kg (Dunnett's one-tailed t-test, p<0.05). The class given is functional. The procedure, abridged:
as §1

For test [11], the system named is Mus musculus. In words: Tested for its effect on pregnancy index of male CD-1 mice when dosed with 7.5 mg/kg (Dunnett's one-tailed t-test, p<0.05). The class given is functional. The procedure, abridged:
as §5

The test system of test [12] is Mus musculus. In words: Tested for its effect on testes weight 3 days after single sub cutaneous dose (3 mg/kg). The test is classed as functional, Testis. The procedure, abridged:
as §3

Test [13] deals with Mus musculus. In words: Tested for its effect on testes weight 3 days after single oral dose (10 mg/kg). The class given is functional, Testis. The procedure, abridged: as §4
Test [14] has as its system Mus musculus. In words: Tested for its effect on testes weight 3 days after single sub cutaneous (10 mg/kg). The class given is functional, Testis. The procedure, abridged: as §3
The subject of test [15] is Mus musculus. The test can be described thus: Tested for its effect on testes weight of male CD-1 mice when dosed with 15 mg/kg (Dunnett's one-tailed t-test, p<0.05). The test is classed as functional, Testis. The procedure, abridged:
as §1

Test [16] has as its system Mus musculus. The test can be described thus: Tested for its effect on spermatogenic index 3 days after single oral dose (90 mg/kg). The class given is functional. The procedure, abridged:
as §4

The test system of test [17] is Mus musculus. In words: Tested for its effect on testes weight of male CD-1 mice when dosed with 7.5 mg/kg (Dunnett's one-tailed t-test, p<0.05). The test is classed as functional, Testis. The procedure, abridged:
as §1

Test [18] deals with Mus musculus. In words: Tested for its effect on testes weight of male CD-1 mice when dosed with 3.75 mg/kg Data are means +/-standard error of the mean (n=4). The test is classed as functional, Testis. The procedure, abridged:
as §1

For test [19], the system named is Mus musculus. The test can be described thus: Tested for its effect on testes weight 3 days after single sub cutaneous dose (30 mg/kg). The class given is functional, Testis. The procedure, abridged: as §3
Test [20] has as its system Mus musculus. In words: Tested for its effect on pregnancy index of male CD-1 mice when dosed with 3.75 mg/kg Data are means +/-standard error of the mean (n=4). The class given is functional. The procedure, abridged: as §5
Test [21] concerns Mus musculus. In words: tested for its effect on testes weight 3 days after single oral dose (90 mg/kg). The test is classed as functional, Testis. The procedure, abridged: (§6)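 Male CD-1 (ICR)BR outbred Swiss albino mice, 5/dose, given one oral gavage dose (10 mL/kg) on day 0 in 0.15 M acetate buffer pH 5, ethanol/Tween-20/water (3:7:90), or 1% Tween-20 in water; vehicle and positive-control groups in each assay. Killed by CO2 72 h later; testes weighed. Expressed as % reduction versus vehicle control; Dunnett's one-tailed t-test.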

For test [22], the system named is Mus musculus. In words: tested for its effect on spermatogenic index 3 days after single oral dose (30 mg/kg). The class given is functional. The procedure, abridged: (§7)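 Male CD-1 (ICR)BR outbred Swiss albino mice, 5/dose, single oral gavage dose (10 mL/kg) on day 0 in acetate buffer pH 5 or Tween-20-based vehicle; killed 72 h later. Testis cross-sections scored histologically on a 0–6 spermatogenic index (Sertoli only to >100 late spermatids/tubule). Reported as % reduction versus vehicle control; Dunnett's one-tailed t-test.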

In test [23] the test system is Mus musculus. In words: tested for its effect on testes weight 3 days after single oral dose (30 mg/kg). The test is classed as functional, Testis. The procedure, abridged:
as §6

For test [24], the system named is Mus musculus. The test can be described thus: Tested for its effect on spermatogenic index 3 days after single oral dose (10 mg/kg),. The test is classed as functional. The procedure, abridged:
as §4

Test [25] relates to Mus musculus. In words: tested for its effect on spermatogenic index 3 days after single oral dose (90 mg/kg). The class given is functional. The procedure, abridged: as §7
Test [26] relates to Mus musculus. The test can be described thus: Tested for its effect on spermatogenic index 3 days after single oral dose (30 mg/kg) in mice. The test is classed as functional. The procedure, abridged:
as §4

Test [27] deals with Mus musculus. In words: Tested for its effect on mouse testes weight 3 days after single oral dose (30 mg/kg). The class given is functional, Testis. The procedure, abridged: as §4
Test [28] relates to Mus musculus. The test can be described thus: Tested for its effect on mouse testes weight 3 days after single oral dose (90 mg/kg). The class given is functional, Testis. The procedure, abridged: as §4
For test [29], the system named is Mus musculus. The test can be described thus: Tested for its effect on mouse testes weight 3 days after single oral dose (10 mg/kg). The class given is functional, Testis. The procedure, abridged: as §4
Test [30] deals with Mus musculus. In words: Tested for its effect on spermatogenic index 3 days after single oral dose (3 mg/kg) in mice. The class given is functional. The procedure, abridged:
as §4

Test [31] deals with Mus musculus. In words: Tested for its effect on spermatogenic index 3 days after single oral dose (10 mg/kg) in mice. The class given is functional. The procedure, abridged:
as §4

For test [32], the system named is Mus musculus. In words: Tested for its effect on mouse testes weight 3 days after single oral dose (3 mg/kg). The class given is functional, Testis. The procedure, abridged:
as §4

Test [33] relates to Mus musculus. The test can be described thus: Tested for its effect on spermatogenic index 3 days after single oral dose (90 mg/kg) in mice. The class given is functional. The procedure, abridged: as §4

Structures are written as SMILES. Several values for one entry are separate records, joined by “and”; a condition that tells them apart may be missing. Identical values can stand only once.

On to `CCN1CC[C@H]2[C@H](c3ccc(C(=O)OC)cc3)c3cc(C)ccc3[C@H]2C1.Cl`, for which the Spermatogenic index was 1.6 with Mus musculus [1], 5.5 in the test with Mus musculus [9] and 3 in the test on Mus musculus [10]. Further, the Reduction with Mus musculus [2] is 27%; in the test on Mus musculus [3], 28%; in the test on Mus musculus [4] it was 32% and 30%; with Mus musculus [5], 57% and 46% and 61%; with Mus musculus [6], 5%; in the test on Mus musculus [8] it was -5%. The Reduction was determined as 10% in the test with Mus musculus [12]; 17% with Mus musculus [13]; 1% in the test with Mus musculus [14]; 68% in the test on Mus musculus [16]; 19% with Mus musculus [19]. Moreover, the results for the Pregnancy index in the test with Mus musculus [7], in the test with Mus musculus [11] and in the test with Mus musculus [20] were 0, 2 and 16, respectively. The Testes weight in the test on Mus musculus [15] stood at 108.94 mg; in the test with Mus musculus [17] it was 114.7 mg; in the test with Mus musculus [18], 219.08 mg.

For the compound `CCN1CC[C@H]2[C@H](c3ccc(C)cc3C)c3cc(C)ccc3[C@H]2C1.Cl`, the Reduction in the test on Mus musculus [21] is 11%; with Mus musculus [22], 3%; in the test with Mus musculus [23], 6%; in the test on Mus musculus [24] it was 0%; in the test on Mus musculus [25], 30%; in the test with Mus musculus [13], 1%.

For the compound `Cc1ccc([C@H]2c3cc(C)ccc3[C@H]3CN(C)CC[C@@H]23)cc1.Cl`, the Reduction with Mus musculus [26] is recorded as 7%; in the test on Mus musculus [27], 12%.

Take `CCN1CC[C@H]2[C@H](c3ccc(OC)cc3)c3cc(C)ccc3[C@H]2C1.Cl`: the Reduction was 5% in the test on Mus musculus [28]; -17% in the test on Mus musculus [29]; 2% with Mus musculus [30]; -6% with Mus musculus [31]; -7% in the test with Mus musculus [32]; -5% in the test with Mus musculus [33].
